Experimental data pooled from the literature.
Lines come from different studies, so protocols differ. ≈ marks a conversion by molar mass, not a printed value.
Organism: Mycobacterium tuberculosis variant bovis BCG
Read-out: microbial growth

`Clc1ccc(COC(Cn2ccnc2)c2ccc(Cl)cc2Cl)cc1` (stereo not drawn) gave an MIC50 of 12.7 µM (≈ 4.85 µg/mL) (BCG).
`COc1ccc(C=CC(=O)c2ccc(F)cc2)cc1OC` gave an MIC of 25 µg/mL (BCG; 7 days).
`C=CC(c1ccc(-c2ccc(OC)c(C)c2)cc1)n1ccnc1` (stereo not drawn) has an MIC50 of 17.3 µM (≈ 5.27 µg/mL) (BCG).
With `Fc1ccc(COc2cccc(CNCc3cccnc3)c2)cc1` the MIC was > 62.5 µM (ATCC35734 BCG).
`Nc1cnc(C(=O)O)cn1` gave an IC50 of 800 µM (ATCC35734 BCG; 5 days).
For `COc1ccc(C=CC(=O)c2ccc(C)cc2)cc1OC`, the MIC was 25 µg/mL (BCG; 7 days).
For `C=CC(c1ccc(-c2ccc3c(c2)OCO3)cc1)n1ccnc1` (stereo not drawn), the MIC50 was 20 µM (≈ 6.09 µg/mL) (BCG).
With `COc1ccc(C=CC(=O)c2ccc(Br)cc2)cc1OC` the MIC was 12.5 µg/mL (BCG; 7 days).
With `C=CC(c1ccc(-c2ccc3c(c2)OCO3)cc1F)n1ccnc1` (stereo not drawn) the MIC50 was > 30 µM (BCG).
With `Clc1cccc(COc2ccccc2CNCc2ccncc2)c1` the MIC was > 62.5 µM (ATCC35734 BCG).
`C=CC(c1ccc(-c2ccc(OC)c(OC)c2)cc1)n1ccnc1` (stereo not drawn) has an MIC50 of > 100 µM (BCG).
`NNC(=O)c1ccncc1` has an MIC of ≤ 0.25 µM (ATCC35734 BCG).
`COc1ccc(C=CC(=O)c2ccccc2C)cc1OC` has an MIC of 50 µg/mL (BCG; 7 days).
`c1ccc(COc2ccc(CNCc3ccncc3)cc2)cc1` has an MIC of > 62.5 µM (ATCC35734 BCG).
With `CCCNc1cnc(C(=O)O)cn1` the IC50 was 700 µM (ATCC35734 BCG; 5 days).
